Screening results deposited in PubChem by several laboratories.
Jurkat NFkB inh: inhibitors of the PMA/ionomycin-induced NF-kB reporter in Jurkat cells; PMA/ionomycin-induced NF-kB luciferase reporter, luminescence; actives 0.53% (n = 330,000); AID 435003; inhibition, % at 4 µM; in the data active = inhibition above about 50%
CHOP inh: CHOP inhibition in unfolded protein response; CHO-K1 CHOP-promoter luciferase, tunicamycin-induced, 15-18 h; inhibition, % at 10 µM; actives 3.8% (n = 220,000); AID 2732;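 active = compounds that reduced the stress-induced luciferase reporter signal by more than about 70% of percent inhibition, limit read from the data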;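 also: 0% = tunicamycin plus vehicle and 100% = wells without tunicamycin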
UPR XBP1 act: adaptive UPR (XBP1) activation; CHO-XBP1 luciferase reporter, IRE1-XBP1 UPR activation, luminescence; percent of tunicamycin response, DMSO as zero; activation, % at 20 µM; actives 0.33% (n = 330,000); AID 463104;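 active = versus positive control, 20 µM dose yields 30% or more activation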;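 also: 100% = tunicamycin at 10 µg/mL and 0% = DMSO only wells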
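incubation = overnight seeding at 37 °C, 6 h compound treatment at 37 °C | assay system = CHO-XBP1 cells stably carrying IRE1-XBP1-driven luciferase reporter | input = 1000 cells per well | detection = luciferase luminescence | dosing = single point, 20 µM final compound, 1% DMSO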
CHOP UPR activ: activators of apoptotic arm of unfolded protein response (CHOP) | AID 449763 | CHO-CHOP luciferase reporter, UPR activation, luminescence; percent of tunicamycin response over DMSO baseline | actives 0.34% (n = 330,000) | activation, % at 10 µM;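 active = at 10 µM dose, activation of 40% or more, normalized to positive control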;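 also: 100% = tunicamycin at 10 µg/mL and 0% = DMSO alone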
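Dosing – one dose, 10 µM in 0.5% DMSO · System – CHO-CHOP cells, stable luciferase reporter of PERK-eIF2a-CHOP signalling · Input – 500 cells/well · Control set – tunicamycin 10 µg/mL final as positive, DMSO-only wells as negative · Timing – 6 h compound treatment, 37 °C · Measure – % activation vs tunicamycin · Technique – luminescence read with Steady-Glo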
697 NFkB inh: inhibitors of the PMA/ionomycin-induced NF-kB reporter in 697 B cells; 697 B-cell NF-kB luciferase reporter, 16 h; inhibition, % at 4 µM; actives 0.33% (n = 330,000); AID 435022; in the data active = inhibition above about 35%
CHOP inh conf: confirmation of CHOP induction inhibitors | inhibition, % at 10 µM | actives 45% (n = 2,100) | AID 504437 | CHO-CHOP promoter luciferase reporter, tunicamycin-induced, luminescence | shares compounds with CHOP inh;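 active = mean of three repeat readings of reporter signal inhibition above a set limit, cut at about 70% in these data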;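 also: 0% = tunicamycin plus vehicle and 100% = wells lacking tunicamycin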
* hit, by the source's call; / = no result shown. This excerpt belongs to a sample that is enriched for hits.

SMILES | Jurkat NFkB inh | CHOP inh | UPR XBP1 act | CHOP UPR activ | 697 NFkB inh | CHOP inh conf
Oc1ccccc1-n1c(-c2ccccc2)ccc1-c1ccccc1 | -4 | 104* | 4 | 1 | -12 | 119*
CCn1c(CNC(=O)c2ccco2)nnc1SCC(=O)Nc1cc(F)ccc1C | 6 | / | 6 | 2 | 13 | /
CC(C)(C)OC(=O)N[C@@H](Cc1ccccc1)c1nnc(S(=O)(=O)Cc2ccccc2)o1 | 37 | 109* | -5 | -10 | -23 | 125*
CCOc1ccccc1NC(=O)CCSc1nc2n[nH]c(C)c2c(=N)n1-c1ccccc1Cl | -5 | 101* | 110* | 7 | 5 | 10
Nc1ccc(C#Cc2ccc3sc4ccccc4c(=O)c3c2)cc1 | -53 | / | 4 | 5 | -44 | /
CCCc1cc(C(=O)Cc2ccc(F)cc2)c(O)cc1O | -2 | 100* | 1 | -1 | 11 | 122*
CCOC(=O)Cc1csc(NC(=O)c2ccc(N3CCOCC3)cc2[N+](=O)[O-])n1 | -10 | / | -1 | 1 | 15 | /
CCCOC(=O)c1ccc(Oc2c(-c3ccc(OCC)cc3O)n[nH]c2C)cc1 | 5 | 113* | 4 | 2 | -25 | 118*
C[C@@H](Oc1ccc(Oc2cnc3ccc(Cl)cc3n2)cc1)C(=O)O | / | -5 | / | / | / | /
S=c1[nH]nc(COc2ccccc2)n1/N=C/C(Cl)=C/c1ccccc1 | 0 | 103* | 1 | -2 | -7 | -3
O=C(Cc1csc(Nc2nc(=S)[nH]c3ccccc23)n1)N1CCN(c2cccc(C(F)(F)F)c2)CC1 | 4 | 107* | 4 | 2 | -3 | 66
CC1CCCCC12NC(=O)N(CC(=O)N1CCc3ccccc3C1)C2=O (centres undefined) | 6 | / | -2 | -1 | 17 | /
CCC1CCCCN1S(=O)(=O)c1ccc(C(=O)Nc2nnc(-c3ccccc3Cl)o2)cc1 (centres undefined) | 0 | 107* | 1 | 4 | -44 | 102*
CCOc1ccc(/C=C/C2=Cc3c(sc(NC(=O)CSc4n[nH]c(N)n4)c3C#N)C(C)(C)C2)cc1 | 6 | 109* | 2 | 23 | 9 | 116*
CN(c1ccccc1)S(=O)(=O)c1cccc(NC(=O)CSc2nccc(=O)[nH]2)c1 | 5 | / | -3 | 0 | -8 | /
CC(=O)Nc1cccc(C(=O)Nc2cccnc2)c1 | 4 | 2 | 1 | 0 | -5 | /
CCOC(=O)NC(=O)c1cn(CCNCCO)c(=O)[nH]c1=O | 2 | 14 | 0 | -1 | 9 | /
Clc1ccc(-c2csc(N/N=C/c3cccnc3)n2)c(Cl)c1 | -6 | 98* | 2 | 0 | -18 | 87*
O=C(Nc1ccc(N2CCOCC2)cc1)c1ccc(S(=O)(=O)NCc2ccco2)cc1 | -8 | -13 | 0 | 0 | -4 | /
COC(=O)c1c(C)[nH]c(O)c1C=Nc1ccc(C(C)C)cc1 | -24 | 26 | 2 | 8 | 12 | /
CCCCS(=O)(=O)N1CCCC(C(=O)Oc2ccc(Cl)cc2)C1 (centres undefined) | -7 | / | -4 | 2 | -7 | /
Cc1ccc(/C=N/n2c(C3CCCCC3)n[nH]c2=S)s1 | -11 | 105* | 1 | 3 | -18 | 96*
CC1CCN(c2ccc([N+](=O)[O-])cc2C(=O)O)CC1 | -5 | -13 | -1 | -1 | 1 | /
O=C1C=CC(=O)N1CCCCCCN1C(=O)C=CC1=O | / | 107* | / | / | / | 116*
CC1C/C(=N\NC(=O)c2ccc(NS(=O)(=O)c3ccc(Br)cc3)cc2)CC(C)(C)C1 (centres undefined) | 8 | 19 | -3 | 1 | 16 | /
O=C(Nc1cccc(C(F)(F)F)c1)NC1CCN(S(=O)(=O)c2ccc(F)cc2)CC1 | -9 | 100* | -4 | -2 | 2 | 94*
O=C(CCN1C(=O)CSc2ccccc21)Nc1ccc(OC(F)(F)F)cc1 | -16 | / | 2 | 1 | 2 | /
Cc1cc(Nc2ccc(Cl)cc2)nc(NCc2ccccc2)n1 | 25 | 107* | 13 | 4 | -19 | 81*
CCOC(=O)c1ccc(NC(=O)c2nc[nH]c2C(=O)N[C@@H](C)C(=O)OC(C)(C)C)cc1 | 1 | 97* | -3 | 1 | 8 | 104*
